For one assay, the system named is Malassezia globosa. The assay is described as follows: Activation of Malassezia globosa beta-carbonic anhydrase incubated for 15 mins prior to testing by stopped flow CO2 hydrase method.
Conditions: not given
An outline of the steps:
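Recombinant M. globosa β-CA (12.1 nM in assay; enzymes 10-14 nM) preincubated with activator 15 min at room temperature. CO2 hydration followed 10 s at 25 °C by stopped-flow, phenol red 0.2 mM at 557 nm, 20 mM Tris pH 8.3, 20 mM NaClO4; CO2 0.17-17 mM. Initial velocities from the first 5-10% of at least six traces, uncatalyzed rate subtracted; KA from the competitive steady-state equation; mean of 3 assays.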
As for `NCCc1ccc(O)c(O)c1`, the KA turned out to be 9.43 µM. Still for that read-out and setting: the figure for `NCCc1c[nH]c2ccc(O)cc12` is 14.2 µM. `N[C@H](Cc1c[nH]cn1)C(=O)O` showed a KA of 18.1 µM. Same read-out and setting: for `N[C@H](Cc1c[nH]c2ccccc12)C(=O)O` the value was 12.5 µM; for `N[C@H](Cc1ccc(O)cc1)C(=O)O`, 25.1 µM; for `N[C@@H](Cc1c[nH]cn1)C(=O)O`, 29.3 µM.

`Nc1ccc(C[C@H](N)C(=O)O)cc1`: the KA amounted to 13.4 µM.

The compound `N[C@@H](Cc1ccccc1)C(=O)O` gave a KA of 34.1 µM. The same measure, in the same setting: for `NCCc1ccccn1` the value was 7.3 µM; for `N[C@@H](Cc1c[nH]c2ccccc12)C(=O)O`, 10.1 µM. On the same count and under the same terms, for `N[C@H](Cc1ccccc1)C(=O)O` the value was 10.7 µM. As to `CNC[C@H](O)c1ccc(O)c(O)c1`, the KA worked out at 0.72 µM. The compound `NCc1ccccn1` had a KA of 6.12 µM. Same read-out and setting: the figure for `NCCN1CCNCC1` is 0.81 µM. On to `N[C@@H](Cc1ccc(O)cc1)C(=O)O`, for which the KA came to 15.7 µM. Consider `N[C@@H](Cc1ccc(O)c(O)c1)C(=O)O`, for which the KA was determined as 8.31 µM. On the same count and under the same terms, the figure for `N[C@H](Cc1ccc(O)c(O)c1)C(=O)O` is 13.7 µM; for `NCCc1c[nH]cn1` it is 10.9 µM.

Take `NCCN1CCOCC1`: the KA came out at 5.82 µM.

Another assay concerns Malassezia globosa. The note with it: 10 uM.
On to `NCCc1c[nH]cn1`, for which the kcat stood at 18.5 ×10⁵ /s.
